According to ChEMBL document CHEMBL4513216, “Probing the Open Global Health Chemical Diversity Library for Multistage-Active Starting Points for Next-Generation Antimalarials” (ACS Infect Dis, 2020):

Assay: Toxicity liver stage against HepG2, at 10uM
Assay type: cell-based
Design: test concentration 10 uM, cell line HepG2-A16-CD81EGFP
Details: human, HepG2-A16-CD81EGFP cells; read-out: INHIBITION
Procedure, shortened: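 Uninfected HepG2-A16-CD81EGFP cells, 3 × 10^3 per well, 1536-well, plated on prespotted compound at 10 μM final, parasite-free screening media added to match infected plates; puromycin 10 μM positive, DMSO 0.5% negative; run in parallel with 48 h PbLuc assay at 37 °C, 5% CO2; viability by CellTiter-Glo luminescence, normalized to controls.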

Row | SMILES | cytotoxicity at 10 µM [%]
1 | CCN(Cc1nc(C(C)C)no1)Cc1cccs1 | -8.57
2 | NC(=O)CSc1ccccc1NCc1nc(C2CC2)no1 | 1.12
3 | CC(CC(=O)c1ccccc1)NC(=O)c1ccon1 (configuration not stated) | -10.7
4 | CN(CCC#N)C(=O)CN1CCC(c2cc3ccccc3[nH]2)CC1 | 4.35
5 | CC(C)n1cc(CN2CCCN(C(=O)COC3CCCC3)CC2)cn1 | -15.5
6 | O=C(NCc1nnc2n1CCCCC2)N(CC1CCOC1)C1CC1 (configuration not stated) | 5.63
7 | COc1ncccc1NC(=O)N(Cc1ccc(C)o1)C1CC1 | -1.83
8 | O=C(NCc1c[nH]c(=O)[nH]c1=O)C1CCOc2ccccc2C1 (configuration not stated) | -3.03
9 | COc1ccc(CN2CCOC[C@H]2c2nc(-c3ccncc3)c[nH]2)cc1 | -0.588
10 | Cc1cc(C(=O)NC2(c3ccc(Br)cc3)CC2)n(C)n1 | 56.7
11 | Cc1nc(C)n(C2CCCN(C(=O)c3ccc4[nH]nnc4c3)C2)n1 (configuration not stated) | -13.9
12 | C1CC(NCC2CC2)CN(Cc2noc(C3CC3)n2)C1 (configuration not stated) | -3.09
13 | COc1cccc(Cl)c1C(C(=O)O)N1CCC(Cn2cccn2)CC1 (configuration not stated) | -12.5
14 | O=C1N(Cc2ccccn2)C[C@H]2CN(S(=O)(=O)c3ccccc3)CCN12 | 4.97
15 | O=C(CCc1ccccc1)NCC1CCN(Cc2ccccc2)CC1 | -6.29
16 | Cc1nn(C)c(N(C)C)c1CNCC(O)c1ccccc1 (configuration not stated) | -0.989
17 | O=S(=O)(C1CC1)N1C[C@@H]2COC[C@]2(COc2ccccn2)C1 | 5.57
18 | COCCCN1C(=O)CC[C@H]2CN(c3cnc4ccccc4n3)CC[C@H]21 | 5.77
19 | CS(=O)(=O)N1CC(c2ccnc(Nc3ccccn3)n2)C1 | 13.8
20 | O=C(CSC1=NS(=O)(=O)c2cc(F)ccc2N1)c1ccc(Cl)cc1 | 10.3
21 | Cc1noc(OCCOc2ccc(C#N)cc2)n1 | 0.00742

Row | SMILES | cytotoxicity at 10 µM [%]
22 | CN1CCOC(C)(C(=O)N2CCN(C3CCCC3)CC2)C1 (configuration not stated) | -25.8
23 | Cc1nc(CN2CCO[C@@H]3CN(C(=O)CN(C)C)CC[C@@H]3C2)cs1 | -0.587
24 | Cc1noc(C)c1C(=O)N1C[C@@H]2C[C@@H](c3ccncn3)O[C@@H]2C1 | -70
25 | CNC(=O)C(C)(C)N1CCC[C@H]1C(=O)NC1CC1 | 4.82
26 | O=C(c1cc(-c2cccs2)cs1)N1CCOCC1 | 5.01
27 | CSc1nccn1-c1cccc(C(=O)NCCCN2CCOCC2)c1 | -4.74
28 | COc1ccccc1C(N)CC(C)C (configuration not stated) | 6
29 | CCc1noc(Cn2c(=O)c3c(C(F)(F)F)cc(C)nc3n2C)n1 | -3.44
30 | COc1ccc(CCN2CCN(C(=O)c3scnc3C)CC2)cc1 | -8.31
31 | Cc1cccc(C2(NC(=O)CCCn3cncn3)CCCC2)c1 | 15
32 | O=C1[C@@H]2CCN(Cc3ccccn3)C[C@@H]2OCCN1c1ccccc1 | -73.7
33 | CNC(=O)CCc1cc(C)nc(C2CCN(c3cnccn3)CC2)c1 | 1.31
34 | CN(C)C(=O)c1cc2c(nc1NCC1CC1)CCN(CC1CC1)CC2 | 7.54
35 | CCOc1ncccc1CNC(=O)c1c(C)oc(C)c1C | -3.75
36 | c1cncc(COC[C@@H]2CCC[C@@]23CNCCO3)c1 | -106
37 | NC(=O)CC1CCN(c2ncnc3cccc(F)c23)CC1 | 3.39
38 | Cc1cc(N2CCN(Cc3ccnn3C)CC2)cc(C2CCCN2)n1 (configuration not stated) | 6.97
39 | Cc1nnc([C@H]2C[C@H]3OCC[C@H]3N(S(=O)(=O)N(C)C)C2)o1 | -8.44
40 | CCNc1cc2c(nn1)CCN(C(=O)CC1CCCCC1)C2 | -10.3
41 | O=C(c1ccnnc1)N1C[C@@H]2CC[C@H](Oc3cccc(F)c3)[C@@H]2C1 | 2.37
42 | Cc1ccoc1C(=O)N(CCN(C)C)Cc1ccccn1 | -5.47

Row | SMILES | cytotoxicity at 10 µM [%]
43 | Cc1ccc(CN2CCCn3nnc(COCCN(C)C)c3C2)s1 | -114
44 | CSc1ccc(CN(C)Cc2noc(C(C)(C)C)n2)cc1 | -8.58
45 | CCCN1CCCn2nc(CNC(=O)CCOC)cc2C1 | -12.2
46 | CC(C)Cc1nc(CN2CCC(NC(=O)c3cccs3)CC2)no1 | -2.56
47 | COCc1cc(N2CCN(c3ccc(Cl)cn3)CC2)n2nccc2n1 | 8.89
48 | Cc1cncc(C2CCN(Cc3cccn3C)CC2)n1 | -6.94
49 | Cc1noc(CCNS(=O)(=O)N2CCCC2c2ccc(C)o2)n1 (configuration not stated) | -10
50 | Cc1cc(C)n(C2CN(CCc3ccccn3)C2)n1 | 3.65
51 | Cc1ccn2c(F)c(C(=O)N3CCC4(CCC(=O)N(C)C4)CC3)nc2c1 | 5.96
52 | O=C(Cc1ccccn1)N1CCN(C(=O)CC2CCCCC2)CC1 | 5.35
53 | CCOCCCNc1cc(C)nn2cnnc12 | 2.21
54 | CC(C)(C(N)=O)S(=O)(=O)c1ccc(Br)cc1 | 4.4
55 | Cc1ccc(C(=O)N2CCCCC2c2[nH]ncc2S(C)(=O)=O)s1 (configuration not stated) | -11.4
56 | CNc1nc(C)cc(NCc2cc(C)cc3c(C)c(C)[nH]c23)n1 | -30.2
57 | CN(C)C(CNCc1nc(-c2ccsc2)no1)c1ccsc1 (configuration not stated) | -1.63
58 | Cc1nc2c(c(Nc3ccccn3)n1)CN(S(C)(=O)=O)CC2 | 11.1
59 | COc1ccc(C)cc1C(C)NC(=O)CCn1cncn1 (configuration not stated) | -7.82
60 | Cc1csc(N2CCN(Cc3cnc(C)s3)CC2C)n1 (configuration not stated) | 14.7
61 | CC(=O)N1Cc2ccccc2CC2(CCCCN2C)C1 (configuration not stated) | 3.87
62 | COc1ccc(OC)c(-c2nc(CN(C)Cc3noc(C)n3)c(C)o2)c1 | -3.7
63 | O=C(COC1CCCC1)NCCc1noc(-c2ccccn2)n1 | 3.41

Row | SMILES | cytotoxicity at 10 µM [%]
64 | CCS(=O)(=O)N1CC[C@H]2O[C@H](c3nc(C)no3)CC[C@H]21 | 6.73
65 | Cc1nc(-c2ccccc2)sc1CSCCC(N)=O | -7.97
66 | O=C(c1ccc[nH]1)N1CCN(Cc2ccncc2)c2ncccc2C1 | 10.1
67 | O=C(NCCSCc1ccc(Br)s1)C1CCCN(c2cnccn2)C1 (configuration not stated) | 5.34
68 | c1cnc(-c2nc(C3CCOC3)no2)cn1 (configuration not stated) | 7.09
69 | Cc1ccc2snc(C(=O)N3CCN(C(=O)NCCC(C)C)CC3)c2c1 | -0.964
70 | CCOCCC1(CNC(=O)c2ccsc2)CCC1 | 7.92
71 | Cc1cc(C(F)(F)F)cc(N2CCN(Cc3ccccc3)CC(O)C2)n1 (configuration not stated) | 0.165
72 | Cc1oncc1C(=O)N1CCC2(CC1)CN(S(C)(=O)=O)c1ccccc12 | 1.47
73 | Cc1ccc(C(=O)N2C[C@H]3CCC[C@@]3(COCC3CCOCC3)C2)o1 | -66.3
74 | COc1ccc(C(=O)C2CCCN(Cc3ccncc3)C2)cc1OC (configuration not stated) | -0.677
75 | CCN(c1ccccc1)S(=O)(=O)c1cc(C(=O)O)cc2c1CCC2 | 9.69
76 | CNC(=O)c1c(C)cccc1NCc1noc(C2CC2)n1 | 29.7
77 | CC(C)n1cnnc1CN(C)C(=O)c1cc(COc2ccccc2)[nH]n1 | 4.58
78 | CCCN1CC[C@@H]2[C@@H](CO[C@H]2CNC(=O)c2nccn2C)C1 | -111
79 | CC(=O)N[C@@H](C)C(=O)NCc1cccnc1Oc1ccccc1F | -3.53
80 | COc1ccc(COCC(=O)N2CCCC(n3cncn3)C2)cc1 (configuration not stated) | -11.1
81 | O=S(=O)(N1CCCC1)N1CCCCC1CCc1ccccc1 (configuration not stated) | -5.65
82 | Cc1noc(C)c1CCCNC(=O)C1CCCN(C(=O)C2CC2)C1 (configuration not stated) | -0.185
